38 compounds from ChEMBL document CHEMBL1129349, “Antiretroviral agents as inhibitors of both human immunodeficiency virus type 1 integrase and protease” (J Med Chem, 1996) can be followed below.

Test [1] has as its target T1, Human immunodeficiency virus type 1 integrase (Human immunodeficiency virus 1, UniProt Q7ZJM1). Description: (§1) Inhibitory activity against HIV-1 integrase. Summed up:
(§2)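 Purified recombinant wild-type HIV-1 integrase, 200 nM final, preincubated with inhibitor for 30 min at 30 °C. Buffer: 25 mM MOPS pH 7.2, 7.5 mM MnCl2, 50 mM NaCl, 10% DMSO, 10% glycerol, BSA, DTT, 2-mercaptoethanol. Then 20 nM 5'-32P-labeled 21mer U5 duplex added for 60 min. Products run on denaturing 20% polyacrylamide gel and quantified by phosphorimager.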

The target in test [2] is T1, Human immunodeficiency virus type 1 integrase. The test is described as §1. The procedure, abridged:
as §2
This is another data set of the same source.

The target in test [3] is T2, Human immunodeficiency virus type 1 protease (Human immunodeficiency virus 1, UniProt Q72874). Description: Inhibitory activity against HIV-1 protease.
The subject of test [4] is CCRF-CEM. Nature of the test: Inhibitory activity against HIV-1 infected CEM cells. Format: functional, cell-based. The conditions noted are these: Homo sapiens.
The subject of test [5] is Feline immunodeficiency virus. Nature of the test: Inhibitory activity against feline was measured immunodeficiency virus (FIV) using 3'-processing (3'-proc) assay.. Format: functional. The procedure, abridged:
(§3)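 Recombinant FIV or SIV integrase, 600 nM final, preincubated 30 min at 30 °C with inhibitor in Mn2+/MOPS pH 7.2 buffer with 10% DMSO. 20 nM 5'-32P-labeled 21mer duplex added and incubated 60 min. The 3'-processed 19mer was resolved on denaturing 20% polyacrylamide gel and quantified by phosphorimager.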

For test [6], the system named is Simian immunodeficiency virus. Nature of the test: Inhibitory activity against simian was measured immunodeficiency virus (SIV) using 3'-processing (3'-proc). Format: functional. Summed up:
as §3

Test [7] addresses T2, Human immunodeficiency virus type 1 protease. Description: Inhibitory activity against HIV-1 Protease.
Another test has as its target T3, DNA topoisomerase 1 (Homo sapiens, UniProt P11387).
T3 sequence (P11387 whole entry): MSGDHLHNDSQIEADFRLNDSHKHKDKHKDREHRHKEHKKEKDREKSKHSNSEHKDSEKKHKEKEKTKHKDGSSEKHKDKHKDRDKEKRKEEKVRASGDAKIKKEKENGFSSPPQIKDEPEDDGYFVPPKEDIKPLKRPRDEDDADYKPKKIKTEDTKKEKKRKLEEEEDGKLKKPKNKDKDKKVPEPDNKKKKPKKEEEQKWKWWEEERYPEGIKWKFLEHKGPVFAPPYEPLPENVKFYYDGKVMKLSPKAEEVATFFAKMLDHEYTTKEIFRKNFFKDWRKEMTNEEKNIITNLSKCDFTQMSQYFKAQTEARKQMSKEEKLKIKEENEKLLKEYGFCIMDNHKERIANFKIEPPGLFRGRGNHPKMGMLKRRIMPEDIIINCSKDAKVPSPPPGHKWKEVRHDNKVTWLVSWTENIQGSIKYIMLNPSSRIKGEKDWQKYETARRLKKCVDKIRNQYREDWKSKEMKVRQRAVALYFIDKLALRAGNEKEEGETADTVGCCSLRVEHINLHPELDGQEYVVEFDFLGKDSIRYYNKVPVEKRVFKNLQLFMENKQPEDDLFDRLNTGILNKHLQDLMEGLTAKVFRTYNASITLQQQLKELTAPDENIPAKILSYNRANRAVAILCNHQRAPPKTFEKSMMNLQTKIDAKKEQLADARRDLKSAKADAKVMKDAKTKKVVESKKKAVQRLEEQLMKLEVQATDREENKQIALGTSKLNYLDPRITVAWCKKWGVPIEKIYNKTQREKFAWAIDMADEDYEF
Nature of the test: Inhibitory activity against topoisomerase I. Summed up:
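Eukaryotic topoisomerase I on a duplex oligonucleotide with a single strong cleavage site, 3'-end labeled with α-[32P]cordycepin. Scored both for induction of cleavable complexes and for blocking camptothecin-induced complexes. Stopped with 0.5% SDS, proteinase K 60 min at 50 °C, denaturing 16% PAGE.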

Test [8] has as its target T4, Human immunodeficiency virus type 2 integrase (Human immunodeficiency virus 2, UniProt P89582).
T4 sequence (P89582 whole entry): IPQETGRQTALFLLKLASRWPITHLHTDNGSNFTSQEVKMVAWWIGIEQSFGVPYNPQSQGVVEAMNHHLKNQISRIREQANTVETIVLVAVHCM
Nature of the test: Inhibitory activity against HIV-2 Integrase was measured using 3'-processing (3'-proc) assay. The procedure, abridged:
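HIV-2 integrase, 200 nM final, preincubated 30 min at 30 °C with inhibitor in Mn2+/MOPS pH 7.2 buffer containing 10% DMSO. 3'-processing started with 20 nM 5'-32P-labeled 21mer duplex substrate and run 60 min more. Denaturing 20% PAGE, phosphorimager quantitation of the 19mer product.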

The subject of test [9] is CCRF-CEM. Description: Inhibitory activity against HIV-1 infected CEM cells; inactive. Format: functional, cell-based, Homo sapiens.

T1 sequence (Q7ZJM1 whole entry): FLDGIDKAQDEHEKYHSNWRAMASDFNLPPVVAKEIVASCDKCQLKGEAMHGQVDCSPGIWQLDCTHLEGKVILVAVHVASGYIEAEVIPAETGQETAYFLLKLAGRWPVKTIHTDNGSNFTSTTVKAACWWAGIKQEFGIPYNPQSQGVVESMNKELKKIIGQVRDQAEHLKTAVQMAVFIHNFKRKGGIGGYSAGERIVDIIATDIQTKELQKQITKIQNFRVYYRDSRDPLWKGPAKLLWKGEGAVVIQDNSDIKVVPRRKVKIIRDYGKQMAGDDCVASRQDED

Broadly, the IC50 is the concentration at which inhibition is half-maximal. The low end stands for greater potency in that assay, the high end for weaker potency in that assay. For the compound `O=C1C(O)=C(C(C2=C(O)C(=O)c3ccccc3C2=O)c2ccc(Cl)cc2)C(=O)c2ccccc21`, the IC50 in test [1] and in test [2] was over 100 µM each time.
For the compound `O=C1C(O)=C(C(C2=C(O)C(=O)c3ccccc3C2=O)c2ccc(Cl)cc2Cl)C(=O)c2ccccc21`, the IC50 in [1] was found to be 37 µM; in test [2] it was 40 µM; in [3], 24 µM.
On to `O=c1c(C(c2ccc(C(c3c(O)oc4ccccc4c3=O)c3c(O)oc4ccccc4c3=O)cc2)c2c(O)oc3ccccc3c2=O)c(O)oc2ccccc12`, for which the IC50 in the test with CCRF-CEM [4] stood at 11.5 µM; in test [5], 2.2 µM; in test [1], 1.5 µM; in test [6] it was 2.3 µM; in test [7] it was 1.7 µM; in test [2] it was 0.8 µM. For the same compound, the IC50 against DNA topoisomerase 1 stood at 10 µM; in test [8] it was 1 µM.
Take `O=C1Oc2ccccc2C(O)C1Sc1c(O)oc2ccccc2c1=O` (configuration not stated): the IC50 was found to be 80 µM in [1], 100 µM in test [2] and 21 µM in [3].
Consider `CC(=O)Nc1ccc(C(C2=C(O)C(=O)c3ccccc3C2=O)C2=C(O)C(=O)c3ccccc3C2=O)cc1`, for which the IC50 in test [1] was 86 µM; in test [2], 78 µM.
Regarding `COc1ccc2c(O)c(S(=O)(=O)c3ccc(C)cc3)c(=O)oc2c1`, the IC50 in [1], in test [2] and in test [3] was over 100 µM throughout.
`CC(C1=C(O)C(=O)c2ccccc2C1=O)C1=C(O)C(=O)c2ccccc2C1=O`: the IC50 in [1] and in [2] was over 100 µM in each case.
Turning to `O=C1C(O)=C(C(CCc2ccccc2)C2=C(O)C(=O)c3ccccc3C2=O)C(=O)c2ccccc21`, the IC50 was determined as 83 µM in [1] and 90 µM in [2].
Consider `CCOc1ccc(C(C2=C(O)C(=O)c3ccccc3C2=O)C2=C(O)C(=O)c3ccccc3C2=O)cc1OC`, for which the IC50 in test [1] and in [2] was over 100 µM throughout.
For `CC(=O)c1cccc(NC(=O)C(=O)c2c(O)oc3ccccc3c2=O)c1`, the IC50 in test [1], in test [2] and in test [3] was over 100 µM in each case.
For `O=C1Oc2ccccc2C(O)C1Cc1c(O)oc2ccccc2c1=O` (configuration not stated), the IC50 in test [1], in test [2] and in test [3] was over 100 µM in each case.
For the compound `O=C1C(O)=C(C(C2=C(O)C(=O)c3ccccc3C2=O)c2ccc(Cl)c(Cl)c2)C(=O)c2ccccc21`, the IC50 amounted to 90 µM in [1] and 52 µM in test [2].
As to `COc1ccc2c(O)c(S(=O)(=O)c3ccc(Cl)cc3)c(=O)oc2c1`, the IC50 in [1], in test [2] and in test [3] was over 100 µM in each case.
On to `O=c1oc2c(-c3ccccc3)cccc2c(O)c1-c1ccccc1`, for which the IC50 in [1] was over 100 µM; in test [2] it was over 100 µM; in test [3] it was 13 µM.
On to `Cc1ccc(S(=O)(=O)N/N=C(/CCN2CCCC2)CC(c2ccccc2)c2c(O)oc3ccccc3c2=O)cc1` (configuration not stated), for which the IC50 in test [1], in test [2] and in test [3] was over 100 µM each time.
With `O=C(c1cccc([N+](=O)[O-])c1)c1c(O)oc2ccccc2c1=O`, the IC50 in test [1], in [2] and in [3] was over 100 µM in each case.
As to `CC(C)c1cccc(C(C)C)c1NC(=O)C(=O)CC(=O)CC(c1ccccc1)c1c(O)oc2ccccc2c1=O` (configuration not stated), the IC50 in test [1] is over 100 µM; in test [2], over 100 µM; in [3], 31 µM.
Turning to `O=c1c(C(c2ccc3c(c2)OCO3)c2c(O)oc3ccccc3c2=O)c(O)oc2ccccc12`, the 50% inhibitory concentration (IC50) in test [1] was 47 µM; in test [2], 18 µM; in [3], 30 µM.
In the same order, the values of `O=c1oc2cccc(O)c2c(O)c1Cc1ccccc1` are over 100 µM, over 100 µM and over 100 µM.
In the same order, the values of `O=c1oc2ccccc2c(O)c1-c1ccccc1` are over 100 µM, over 100 µM and 32 µM.
In the same order, the values of `CCCCCCc1cc2c(cc1O)OC(=O)C(C(c1ccccc1)c1c(O)oc3cc(O)c(CCCCCC)cc3c1=O)C2O` (configuration not stated) are 10.5 µM, 12 µM and 0.32 µM.
Consider `O=C1C(O)=C(C(C2=C(O)C(=O)c3ccccc3C2=O)c2ccc(C(C3=C(O)C(=O)c4ccccc4C3=O)C3=C(O)C(=O)c4ccccc4C3=O)cc2)C(=O)c2ccccc21`, for which the IC50 entry in the test with CCRF-CEM [9] was “Not Active”; in test [1], 7.5 µM; in [7], 0.75 µM; in test [2], 2.7 µM; on DNA topoisomerase 1, 60 µM.
`O=C(NC1=C(Cl)C(=O)c2ccccc2C1=O)C(=O)c1c(O)c2ccccc2oc1=O`: the IC50 in [1], in [2] and in test [3] was over 100 µM in each case.
On to `O=C1C(=O)c2ccccc2C(O)=C1Cc1ccc(Cl)cc1`, for which the IC50 was determined as 92 µM in test [1], 56 µM in [2] and 3 µM in [3].
`O=C1C(O)=C(C(C#Cc2ccccc2)C2=C(O)C(=O)c3ccccc3C2=O)C(=O)c2ccccc21`: the IC50 in test [1] is over 100 µM; in test [2], 72 µM.
On to `COc1cc(C(C2=C(O)C(=O)c3ccccc3C2=O)C2=C(O)C(=O)c3ccccc3C2=O)cc(Br)c1O`, for which the IC50 in [1] amounted to 32 µM; in test [2], 20 µM.
In the same order, the values of `CN(C)c1ccc(C(C2=C(O)C(=O)c3ccccc3C2=O)C2=C(O)C(=O)c3ccccc3C2=O)cc1` are over 100 µM and over 100 µM.
Regarding `O=C1C(=O)c2ccccc2C(O)=C1CCCC1CCC2CCCCC2C1` (configuration not stated), the values for the IC50 in test [1], in test [2] and in [3] were over 100 µM, over 100 µM and 8.5 µM, respectively.
For the compound `CCCCCCC/N=C1/C(=O)c2ccccc2C(O)=C1O`, the results for the IC50 in test [1], in [2] and in test [3] were over 100 µM, over 100 µM and 33 µM, respectively.
Regarding `O=C1C(O)=C(C(C2=C(O)C(=O)c3ccccc3C2=O)c2ccccc2)C(=O)c2ccccc21`, the IC50 came to 68 µM in test [1] and 48 µM in [2].
For the compound `O=C1C(=O)c2ccccc2C(O)=C1CSc1ccc(Cl)cc1`, the IC50 is over 100 µM in test [1], over 100 µM in test [2] and 50 µM in test [3].
For the compound `CCOC(=O)C(C1=C(O)C(=O)c2ccccc2C1=O)C1=C(O)C(=O)c2ccccc2C1=O`, the results for the IC50 in test [1] and in [2] were 92 µM and 60 µM, respectively.
On to `O=C1C(=O)c2ccccc2C(O)=C1Sc1ccccc1`, for which the IC50 in [1], in test [2] and in test [3] was over 100 µM each time.
Consider `O=C(SCc1c(O)c2ccccc2oc1=O)c1ccccc1`, for which the IC50 in [1], in test [2] and in test [3] was over 100 µM in each case.
As to `COc1cc(C(C2=C(O)C(=O)c3ccccc3C2=O)C2=C(O)C(=O)c3ccccc3C2=O)cc(OC)c1OC`, the IC50 in [1] and in [2] was over 100 µM each time.
On to `O=C(c1ccc(Cl)cc1)c1c(O)c2ccccc2oc1=O`, for which the IC50 in test [1], in [2] and in test [3] was over 100 µM each time.
As for `CCOC(=O)C(c1c(O)c2ccccc2oc1=O)c1c(O)c2ccccc2oc1=O` [ETHYL BISCOUMACETATE], the IC50 in test [1], in test [2] and in test [3] was over 100 µM throughout.
In the case of `O=C1C=C(O)C(=O)c2ccccc21` [LAWSONE], in test [3], the IC50 is over 100 µM.
